Data from ChEMBL document CHEMBL5724801, “EUbOPEN Chemogenomics Library - Multiplex” (2024).
“And” between values parts separate entries of the source, which are not always exact repeats. Identical values can stand only once.

System: U2OS
Assay: Multiplex assay against U2OS
Type: toxicity, cell-based
Conditions: human
Method in brief: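 Per cents of healthy-nucleus cells form the tubulin, mitochondrial-mass and membrane-permeability phenotype values. Live cells were stained at seeding with Hoechst33342, BioTracker Green Microtubule Cytoskeleton Dye, MitoTracker Red and Annexin V Alexa Fluor 680. After compound addition they were imaged on a CQ1 microscope at 37°C and 5% CO2, and CellPathfinder machine-learning gating split them into Hoechst high-intensity objects or normal cells, normal cells into healthy, pyknosed or fragmented nuclei, and pyknosed cells into mitotic or apoptotic.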

[1] = 12 h, 1 µM, compound concentration 1 uM
[2] = 12 h, 10 µM, compound concentration 10 uM
[3] = 24 h, 1 µM, compound concentration 1 uM
[4] = 24 h, 10 µM, compound concentration 10 uM
[5] = 48 h, 1 µM, compound concentration 1 uM
[6] = 48 h, 10 µM, compound concentration 10 uM

S=c1[nH]nc(-c2cccs2)n1-c1ccccc1
Population Apoptotic (%) [1]: 50% and 31.82% | Population Fragmented Nuclei (%) [1]: 2.88% and 1.49% | Population Healthy Nuclei (%) [1]: 87.7% and 82.09% | Population Hoechst High Intensity Objects (%) [1]: 0% | Population Membrane Permeable-Phenotype (%) [1]: 0% and 3.64% | Population Mitochondria Different-Phenotype (%) [1]: 0.3% and 2.73% | Population Mitotic Cells (%) [1]: 50% and 68.18% | Population Normal (%) [1]: 100% | Population Pyknosed Nuclei (%) [1]: 9.42% and 16.42% | Population Tubulin-Different-Phenotype (%) [1]: 0.3% and 0% | Total Cell Count [1]: 382 and 134 | Population Apoptotic (%) [2]: 41.82% and 31.25% | Population Fragmented Nuclei (%) [2]: 1.86% and 4.61% | Population Healthy Nuclei (%) [2]: 83.55% and 84.87% | Population Hoechst High Intensity Objects (%) [2]: 0% | Population Membrane Permeable-Phenotype (%) [2]: 0.32% and 5.43% | Population Mitochondria Different-Phenotype (%) [2]: 0.32% and 5.43% | Population Mitotic Cells (%) [2]: 58.18% and 68.75% | Population Normal (%) [2]: 100% | Population Pyknosed Nuclei (%) [2]: 14.59% and 10.53% | Population Tubulin-Different-Phenotype (%) [2]: 0.63% and 0% | Total Cell Count [2]: 377 and 152 | Population Apoptotic (%) [3]: 38.78% and 38.46% | Population Fragmented Nuclei (%) [3]: 1.97% and 1.6% | Population Healthy Nuclei (%) [3]: 88.36% and 84.57% | Population Hoechst High Intensity Objects (%) [3]: 0.2% and 0% | Population Membrane Permeable-Phenotype (%) [3]: 0.22% and 3.14% | Population Mitochondria Different-Phenotype (%) [3]: 0.22% and 3.14% | Population Mitotic Cells (%) [3]: 61.22% and 61.54% | Population Normal (%) [3]: 99.8% and 100% | Population Pyknosed Nuclei (%) [3]: 9.66% and 13.83% | Population Tubulin-Different-Phenotype (%) [3]: 0.89% and 0% | Total Cell Count [3]: 508 and 188 | Population Apoptotic (%) [4]: 38.46% and 40% | Population Fragmented Nuclei (%) [4]: 2.57% and 1.6% | Population Healthy Nuclei (%) [4]: 87.15% and 87.77% | Population Hoechst High Intensity Objects (%) [4]: 0% | Population Membrane Permeable-Phenotype (%) [4]: 0.91% and 5.45% | Population Mitochondria Different-Phenotype (%) [4]: 0.23% and 3.03% | Population Mitotic Cells (%) [4]: 61.54% and 60% | Population Normal (%) [4]: 100% | Population Pyknosed Nuclei (%) [4]: 10.28% and 10.64% | Population Tubulin-Different-Phenotype (%) [4]: 0.91% and 1.21% | Total Cell Count [4]: 506 and 188 | Population Apoptotic (%) [5]: 48.15% and 60% | Population Fragmented Nuclei (%) [5]: 1.9% and 2.52% | Population Healthy Nuclei (%) [5]: 90.4% and 84.91% | Population Hoechst High Intensity Objects (%) [5]: 0.09% and 0% | Population Membrane Permeable-Phenotype (%) [5]: 0.84% and 0.74% | Population Mitochondria Different-Phenotype (%) [5]: 0% and 3.7% | Population Mitotic Cells (%) [5]: 51.85% and 40% | Population Normal (%) [5]: 99.91% and 100% | Population Pyknosed Nuclei (%) [5]: 7.7% and 12.58% | Population Tubulin-Different-Phenotype (%) [5]: 0.63% and 0% | Population Apoptotic (%) [6]: 25.3% and 58.62% | Population Fragmented Nuclei (%) [6]: 3.4% and 3.18% | Population Healthy Nuclei (%) [6]: 88.05% and 87.58% | Population Hoechst High Intensity Objects (%) [6]: 0% | Population Membrane Permeable-Phenotype (%) [6]: 1.29% and 2.18% | Population Mitochondria Different-Phenotype (%) [6]: 0.12% and 3.27% | Population Mitotic Cells (%) [6]: 74.7% and 41.38% | Population Normal (%) [6]: 100% | Population Pyknosed Nuclei (%) [6]: 8.55% and 9.24% | Population Tubulin-Different-Phenotype (%) [6]: 0.94% and 0%

CSCC[C@H](NC=O)C(=O)N[C@@H](CC(C)C)C(=O)N[C@@H](Cc1ccccc1)C(=O)O
Population Apoptotic (%) [1]: 73% and 100% | Population Fragmented Nuclei (%) [1]: 29% and 17% | Population Healthy Nuclei (%) [1]: 75% | Population Mitochondria Different-Phenotype (%) [1]: 4% and 3% | Total Cell Count [1]: 254 and 135 | Population Apoptotic (%) [2]: 69% and 90% | Population Fragmented Nuclei (%) [2]: 23% and 16% | Population Healthy Nuclei (%) [2]: 70% and 74% | Population Membrane Permeable-Phenotype (%) [2]: 4% | Population Mitochondria Different-Phenotype (%) [2]: 1% and 2% | Population Mitotic Cells (%) [2]: 30% | Total Cell Count [2]: 202 and 123 | Population Apoptotic (%) [3]: 91% and 90% | Population Fragmented Nuclei (%) [3]: 24% and 17% | Population Healthy Nuclei (%) [3]: 75% | Population Mitochondria Different-Phenotype (%) [3]: 3% and 0% | Population Mitotic Cells (%) [3]: 8% | Total Cell Count [3]: 288 and 147 | Population Apoptotic (%) [4]: 76% and 100% | Population Fragmented Nuclei (%) [4]: 23% and 19% | Population Healthy Nuclei (%) [4]: 68% and 70% | Population Membrane Permeable-Phenotype (%) [4]: 8% | Population Mitochondria Different-Phenotype (%) [4]: 1% and 2% | Population Mitotic Cells (%) [4]: 23% and 0% | Total Cell Count [4]: 247 and 147 | Population Fragmented Nuclei (%) [5]: 16% and 18% | Population Healthy Nuclei (%) [5]: 75% and 68% | Population Membrane Permeable-Phenotype (%) [5]: 4% | Population Mitochondria Different-Phenotype (%) [5]: 3% and 1% | Total Cell Count [5]: 411 and 202 | Population Apoptotic (%) [6]: 90% and 100% | Population Fragmented Nuclei (%) [6]: 20% and 53% | Population Healthy Nuclei (%) [6]: 70% and 25% | Population Mitotic Cells (%) [6]: 9% and 0%
